Assay results pooled from the literature.
Converted amounts (≈) assume the structure as drawn.

| Compound | target or system | test | test system | conditions | measurement | value |
| --- | --- | --- | --- | --- | --- | --- |
| O=c1cc(OCc2cc(-c3ccc(Cl)cc3Cl)no2)c2ccccc2o1 | DND41 | cell growth or viability, MTS |  | 72 h | IC50 | > 100 µM |
| CC(=O)N1CCN(c2ccc(OCC3COC(Cn4ccnc4)(c4ccc(Cl)cc4Cl)O3)cc2)CC1 (stereo not shown) | Candida tropicalis | microbial growth, broth dilution | ATCC13803 | 48 h | MIC | 8 µg/mL |
| OC(Cn1cncn1)(Cn1cncn1)c1ccc(F)cc1F | Candida tropicalis | microbial growth, broth dilution | CGMCC2 | 48 h | MIC | 2 µM |
| FC(F)(F)c1cc(OCc2cc(-c3ccccc3)no2)c2ccccc2n1 | DND41 | cell growth or viability, MTS |  | 72 h | IC50 | 65.2 µM |
| CN[C@H](CC(C)C)C(=O)N[C@H]1C(=O)N[C@@H](CC(N)=O)C(=O)N[C@H]2C(=O)N[C@H]3C(=O)N[C@H](C(=O)N[C@H](C(=O)O)c4cc(O)cc(O)c4-c4cc3ccc4O)[C@H](O)c3ccc(c(Cl)c3)Oc3cc2cc(c3O[C@@H]2O[C@H](CO)[C@@H](O)[C@H](O)[C@H]2O[C@H]2C[C@](C)(N)[C@H](O)[C@H](C)O2)Oc2ccc(cc2Cl)[C@H]1O | Streptococcus agalactiae | microbial growth |  | clinical isolate | MIC90 | 0.5 µg/mL (≈ 0.345 µM) |
| N#Cc1ccc(-c2cc(COc3cc(C(F)(F)F)nc4ccccc34)on2)cc1 | DND41 | cell growth or viability, MTS |  | 72 h | IC50 | 43.7 µM |
| CC(=O)NC[C@H]1CN(c2ccc(N3CCOCC3)c(F)c2)C(=O)O1 | Streptococcus agalactiae | microbial growth |  | clinical isolate | MIC90 | 1 µg/mL (≈ 2.96 µM) |
| CC(=O)ON=C1C=CC(=C(C#N)c2ccccc2)C=C1 | Candida tropicalis | microbial growth, broth dilution | ATCC13803 | 48 h | MIC | 2 µg/mL |
| CC[C@H]1OC(=O)[C@H](C)[C@@H](O[C@H]2C[C@@](C)(OC)[C@@H](O)[C@H](C)O2)[C@H](C)[C@@H](O[C@@H]2O[C@H](C)C[C@H](N(C)C)[C@H]2O)[C@](C)(O)C[C@@H](C)/C(=N\OCOCCOC)[C@H](C)[C@@H](O)[C@]1(C)O | Streptococcus agalactiae | microbial growth |  | clinical isolate | MIC90 | 8 µg/mL (≈ 9.56 µM) |
| N#CC(=C1C=CC(=NOC(=O)OCc2ccccc2)C=C1)c1ccccc1 | Candida tropicalis | microbial killing, broth dilution | ATCC13803 | 48 h | MFC | 256 µg/mL (≈ 718 µM) |
